One may read the AUC(0-inf) as total exposure, with the tail of the curve extrapolated. A lower AUC(0-inf) goes with low exposure. For orientation: bioavailability means dose-corrected exposure relative to a reference, in per cent. As usually defined, the IC50 is the concentration that gives 50% inhibition.

Data set [1] relates to A549. Description: Induction of apoptosis in human A549 cells assessed as necrotic cells at 5.0 uM incubated for 48 hrs by annexin V-FITC/PI double staining based flow cytometric analysis (reference value: 0%). It counts as functional.
In data set [2] the test system is A549. Kind of data set: Induction of apoptosis in human A549 cells assessed as viable cells at 0.3 uM incubated for 48 hrs by annexin V-FITC/PI double staining based flow cytometric analysis (reference value: 98.2%). It counts as functional. The settings on record: A549, 48 h, read-out: Activity. In general terms: A flow cytometer gives signals particle by particle.

Another data set concerns the target T1, Peregrin (Homo sapiens) (UniProt P55201).
T1 sequence (whole entry): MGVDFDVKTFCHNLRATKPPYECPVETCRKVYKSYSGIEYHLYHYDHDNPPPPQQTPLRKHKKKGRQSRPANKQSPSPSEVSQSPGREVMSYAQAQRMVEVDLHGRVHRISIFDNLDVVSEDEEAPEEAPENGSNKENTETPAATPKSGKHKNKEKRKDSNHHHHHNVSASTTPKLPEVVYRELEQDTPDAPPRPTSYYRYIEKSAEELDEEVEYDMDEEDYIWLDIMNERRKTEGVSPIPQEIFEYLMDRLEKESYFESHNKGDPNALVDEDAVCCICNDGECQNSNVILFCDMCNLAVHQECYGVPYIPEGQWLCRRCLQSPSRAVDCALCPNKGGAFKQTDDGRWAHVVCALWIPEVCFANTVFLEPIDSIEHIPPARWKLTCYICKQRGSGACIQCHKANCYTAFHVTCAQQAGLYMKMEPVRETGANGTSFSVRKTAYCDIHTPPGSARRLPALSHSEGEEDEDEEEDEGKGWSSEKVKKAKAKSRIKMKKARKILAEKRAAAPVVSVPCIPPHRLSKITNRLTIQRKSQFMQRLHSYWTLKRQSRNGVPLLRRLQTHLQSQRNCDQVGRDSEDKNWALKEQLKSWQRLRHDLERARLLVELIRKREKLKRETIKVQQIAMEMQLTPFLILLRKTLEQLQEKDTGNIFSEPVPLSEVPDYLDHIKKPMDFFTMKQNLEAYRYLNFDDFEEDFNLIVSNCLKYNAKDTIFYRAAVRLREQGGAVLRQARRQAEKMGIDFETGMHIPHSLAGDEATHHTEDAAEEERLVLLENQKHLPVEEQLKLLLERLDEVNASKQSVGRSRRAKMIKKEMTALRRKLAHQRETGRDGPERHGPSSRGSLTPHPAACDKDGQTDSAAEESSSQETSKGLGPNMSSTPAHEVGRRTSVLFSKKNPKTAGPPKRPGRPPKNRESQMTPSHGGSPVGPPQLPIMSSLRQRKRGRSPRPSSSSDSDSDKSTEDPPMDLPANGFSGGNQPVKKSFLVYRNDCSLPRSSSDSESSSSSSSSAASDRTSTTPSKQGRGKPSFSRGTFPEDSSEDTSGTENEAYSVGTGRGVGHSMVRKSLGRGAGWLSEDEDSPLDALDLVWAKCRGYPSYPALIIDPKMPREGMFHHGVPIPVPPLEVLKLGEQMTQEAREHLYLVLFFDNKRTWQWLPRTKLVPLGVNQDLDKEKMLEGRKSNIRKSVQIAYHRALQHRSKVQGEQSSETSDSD
Kind of data set: Binding affinity to BRPF1B (unknown origin) at 20 uM by Alpha screen assay relative to control. Background: In Alpha technology, singlet oxygen from a donor bead excites a nearby acceptor bead.

Data set [3] is described as follows: AUC (0 to infinity) in Sprague-Dawley rat at 2.5 mg/kg, iv measured for 0.083 to 24 hrs by LC-MS/MS/MS analysis. More on the design: dose 2.5 mg/kg, time infinity, route intravenous. It counts as ADME, organism-based. The conditions noted are these: in vivo.
Data set [4] concerns A549. Kind of data set: Induction of apoptosis in human A549 cells assessed as late apoptotic cells at 0.3 uM incubated for 48 hrs by annexin V-FITC/PI double staining based flow cytometric analysis (reference value: 0.039%). The data set is classed as functional.
For data set [5], the system named is A549. Description: Induction of apoptosis in human A549 cells incubated for 48 hrs by annexin V-FITC/PI double staining based flow cytometric analysis. It counts as functional, cell-based.
For data set [6], the system named is A549. Kind of data set: Induction of apoptosis in human A549 cells assessed as early apoptotic cells at 5.0 uM incubated for 48 hrs by annexin V-FITC/PI double staining based flow cytometric analysis (reference value: 1.76%). It counts as functional.
A short description of data set [7]: Apparent clearance in Sprague-Dawley rat at 10 mg/kg, po measured for 0.083 to 24 hrs by LC-MS/MS analysis. The data set is classed as ADME, organism-based. The conditions noted are these: in vivo, read-out: CL(app) (converted).
In data set [8] the test system is A549. Description: Induction of apoptosis in human A549 cells assessed as late apoptotic cells at 3.0 uM incubated for 48 hrs by annexin V-FITC/PI double staining based flow cytometric analysis (reference value: 0.039%). It counts as functional.
Data set [9] in a line: Oral bioavailability in Sprague-Dawley rat at 10 mg/kg measured for 0.083 to 24 hrs by LC-MS/MS analysis. It counts as ADME, organism-based. The settings on record: in vivo.
The subject of data set [10] is A549. Kind of data set: Induction of cell cycle arrest in human A549 cells assessed as increase in accumulation at M phase incubated for 48 hrs by BrdU/PI staining based flow cytometric analysis. It counts as functional. The method in brief:
(§1)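 Subconfluent A549 cells exposed 48 h to 0.3–5.0 μM with DMSO vehicle control. Pulse-labelled with 10 μM BrdU for 30 min at 37 °C before harvest. Fixed in 70% ethanol, denatured in 2 M HCl, neutralised, then stained with fluorescein anti-BrdU antibody and propidium iodide. Analysed by flow cytometry with 488 nm excitation.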

Data set [11] deals with Bromodomain-containing protein 4 (Homo sapiens, UniProt O60885). Description: Inhibition of recombinant human His-tagged BRD4 bromodomain 1/2 (2 to 1362 residues) expressed in […] insect cells using biotinylated H4(1 to 21)K5/8/12/16Ac peptide as substrate preincubated for 30 mins followed by substrate addition and measured after 30 mins by Alpha screen assay.
The test system of another data set is HepG2. Kind of data set: Antiproliferative activity against human HepG2 cells incubated for 48 hrs by MTT assay. The data set is classed as functional, cell-based. The conditions noted are these: HepG2, 48 h. The method in brief:
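Cells kept in DMEM or RPMI 1640 with 10% FBS at 37 °C, 5% CO2. MTT added for 4 h at 37 °C, formazan dissolved in DMSO, OD read at 570 nm. Survival % taken relative to blank and control wells. Triplicate runs; IC50 from curve fit.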
For orientation: Tetrazolium assays rely on reduction of a dye to a coloured formazan, in cell work by metabolically active cells.

Data set [12] deals with Bromodomain-containing protein 3 (Homo sapiens) (UniProt Q15059). Kind of data set: Binding affinity to BRD3 bromodomain 2 (unknown origin) at 20 uM by Alpha screen assay relative to control.
In data set [13] the test system is A549. Kind of data set: Induction of apoptosis in human A549 cells assessed as viable cells at 3.0 uM incubated for 48 hrs by annexin V-FITC/PI double staining based flow cytometric analysis (reference value: 98.2%). The data set is classed as functional. The settings on record: A549, 48 h, read-out: Activity.
Data set [14] can be described thus: Volume of distribution at steady state in Sprague-Dawley rat at 2.5 mg/kg, iv measured for 0.083 to 24 hrs by LC-MS/MS analysis. It counts as ADME, organism-based. The settings on record: in vivo, read-out: Vdss.
The test system of data set [15] is A549. Description: Induction of cell cycle arrest in human A549 cells assessed as accumulation at […] phase at 0.3 uM incubated for 48 hrs by BrdU/PI staining based flow cytometric analysis. It counts as functional. Summed up:
as §1

Some results are limits rather than exact numbers.

Bromodomain-containing protein 3 (Homo sapiens), sequence (Q15059 2-726 limits assumed): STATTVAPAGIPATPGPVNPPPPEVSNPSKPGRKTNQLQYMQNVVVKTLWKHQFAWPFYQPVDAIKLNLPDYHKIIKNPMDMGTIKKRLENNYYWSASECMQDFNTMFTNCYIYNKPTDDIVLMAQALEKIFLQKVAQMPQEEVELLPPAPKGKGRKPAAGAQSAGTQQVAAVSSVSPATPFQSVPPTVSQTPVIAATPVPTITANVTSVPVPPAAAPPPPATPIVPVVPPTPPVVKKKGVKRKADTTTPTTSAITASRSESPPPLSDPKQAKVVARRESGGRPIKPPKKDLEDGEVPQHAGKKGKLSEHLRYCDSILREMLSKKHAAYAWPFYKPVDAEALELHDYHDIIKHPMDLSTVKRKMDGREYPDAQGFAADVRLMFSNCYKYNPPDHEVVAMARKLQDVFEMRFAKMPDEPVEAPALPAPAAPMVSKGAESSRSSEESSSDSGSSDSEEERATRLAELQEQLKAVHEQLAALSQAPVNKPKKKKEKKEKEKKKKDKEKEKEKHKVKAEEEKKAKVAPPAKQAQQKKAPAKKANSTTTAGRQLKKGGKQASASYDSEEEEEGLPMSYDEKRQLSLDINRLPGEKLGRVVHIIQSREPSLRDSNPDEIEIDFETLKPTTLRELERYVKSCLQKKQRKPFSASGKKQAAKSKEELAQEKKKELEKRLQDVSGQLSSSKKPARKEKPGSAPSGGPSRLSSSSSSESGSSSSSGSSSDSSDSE

Consider `COc1ccc(Cl)cc1S(=O)(=O)Nc1ccc2[nH]c(=O)c3ccccc3c2c1`, for which the Activity with A549 [1] was 0.036%; on Peregrin (Homo sapiens), more than 30%; in the data set on A549 [4], 2.63%; with A549 [5], “Dose-dependent effect”; with A549 [6] it was 72%; with A549 [8], 7.11%. Also, the results for the Activity result (with A549 [10]; in data set [12]; in the data set on A549 [15]) were “Dose-dependent effect”, more than 70% and 60.84%, respectively. Besides, the viability at 0.3 µM in the data set with A549 [2] amounted to 69.6%. In addition, the AUC(0-inf) in data set [3] came out at 505 ng·h/mL. Moreover, in data set [7], the CL/F was 303 mL/min/kg. In [9], this compound yielded a bioavailability of 36.6%. The IC50 is 240 nM in data set [11] and 4.83 µM in the data set on HepG2. Besides, the viability at 3 µM in the data set with A549 [13] was determined as 24.6%. Moreover, in [14], the Vd stood at 76.7 L/kg.

These data come from ChEMBL document CHEMBL4351018, “Novel phenanthridin-6(5H)-one derivatives as potent and selective BET bromodomain inhibitors: Rational design, synthesis and biological evaluation” (Eur J Med Chem, 2019).
